Source: ChEMBL document CHEMBL1140247, “The identification, synthesis, protein crystal structure and in vitro biochemical evaluation of a new 3,4-diarylpyrazole class of Hsp90 inhibitors” (Bioorg Med Chem Lett, 2005)
“And” between values parts separate entries of the source, which are not always exact repeats. Equal values may be shown once.

Columns and labels:
Assay type in all cases: functional
HCT-116 = assay: Inhibition of HCT116 human colon cancer cell proliferation
Outline: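 HCT116 colon cancer cells; growth inhibition measured by sulforhodamine B (SRB) assay; GI50 derived.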

[1] = target: ATP-dependent molecular chaperone HSP82 (Saccharomyces cerevisiae S288c) (UniProt P02829); assay: Inhibition of yeast Hsp90 ATPase activity at 40 uM
[2] = target: ATP-dependent molecular chaperone HSP82 (Saccharomyces cerevisiae S288c, UniProt P02829); assay: Inhibition of yeast Hsp90 ATPase activity
Outline: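 Yeast Hsp90 ATPase activity assay. Original conditions were 1 mM ATP substrate, incubated 3 h at 37 °C. Later optimised conditions used lower ATP and enzyme concentrations, with overnight incubation at 37 °C. IC50 values derived.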

Sequence of ATP-dependent molecular chaperone HSP82 (Saccharomyces cerevisiae S288c) (P02829 whole entry, looked up): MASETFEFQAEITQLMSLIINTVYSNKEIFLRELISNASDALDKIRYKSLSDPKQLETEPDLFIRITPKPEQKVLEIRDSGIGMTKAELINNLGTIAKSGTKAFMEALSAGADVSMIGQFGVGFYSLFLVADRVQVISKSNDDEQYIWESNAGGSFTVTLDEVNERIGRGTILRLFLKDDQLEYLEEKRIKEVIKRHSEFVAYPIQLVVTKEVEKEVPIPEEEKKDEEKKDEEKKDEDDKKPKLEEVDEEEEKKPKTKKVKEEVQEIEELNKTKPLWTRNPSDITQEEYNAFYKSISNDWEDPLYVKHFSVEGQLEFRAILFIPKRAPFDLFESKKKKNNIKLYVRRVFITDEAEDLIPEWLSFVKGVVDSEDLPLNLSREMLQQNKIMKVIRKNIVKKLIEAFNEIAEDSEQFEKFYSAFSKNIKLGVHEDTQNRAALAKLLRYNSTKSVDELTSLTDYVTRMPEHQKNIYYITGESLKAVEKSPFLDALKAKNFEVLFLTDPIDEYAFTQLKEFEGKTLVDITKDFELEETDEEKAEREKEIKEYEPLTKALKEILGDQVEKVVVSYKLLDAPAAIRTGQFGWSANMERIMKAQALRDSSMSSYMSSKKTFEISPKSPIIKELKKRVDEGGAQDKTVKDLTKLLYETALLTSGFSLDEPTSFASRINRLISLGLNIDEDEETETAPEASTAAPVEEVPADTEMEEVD
Sequence of ATP-dependent molecular chaperone HSP82 (P02829 whole entry): as the sequence (P02829 whole entry, looked up) above

SMILES | GI50 (HCT-116) | inhibition [1] | IC50 [2]
C=CCNC1=C2CC(C)C[C@H](OC)C(O)C(C)/C=C(\C)[C@H](OC(N)=O)[C@@H](OC)/C=C\C=C(/C)C(=O)NC(=CC1=O)C2=O (single isomer, unassigned) [TANESPIMYCIN] | 0.021 µM | 80% | –
COC1=C2CC(C)C[C@H](OC)C(O)C(C)/C=C(\C)[C@H](OC(N)=O)[C@@H](OC)/C=C\C=C(/C)C(=O)NC(=CC1=O)C2=O (single isomer, unassigned) [GELDANAMYCIN] | 0.067 µM | 90% | –
CCCc1cc(-c2[nH]nc(C)c2-c2ccc3c(c2)OCCO3)c(O)cc1O | – | 25% | 46.1 µM
Cc1n[nH]c(-c2cc(Cl)c(O)cc2O)c1-c1ccc(OCCCC#N)cc1 | 3.6 µM | – | < 1 µM
CCC(C)c1cc(-c2[nH]ncc2-c2ccc3c(c2)OCCO3)c(O)cc1OC (stereo not given) | – | 0% | –
CCc1cc(-c2n[nH]c(C)c2-c2ccc3c(c2)OCCO3)c(O)cc1O | – | – | 8.9 µM and 7.1 µM
COc1ccc(-c2c[nH]nc2-c2cc(Cl)c(O)cc2O)cc1OC | 13 µM | – | 2.4 µM
COc1ccc(-c2cn(C)nc2-c2cc(Cl)c(O)cc2O)cc1OC | – | – | > 100 µM
CCC(C)c1cc(-c2[nH]ncc2-c2ccccc2)c(O)cc1OC (stereo not given) | – | 10% | –
Cc1[nH]nc(-c2cc(Cl)c(O)cc2O)c1-c1ccc2c(c1)OCCO2 | 4 µM | – | < 1 µM
Cc1n[nH]c(-c2ccc(O)cc2O)c1-c1ccc2c(c1)OCCO2 | – | 26% | –
CCC(C)c1cc(-c2[nH]ncc2-c2ccc3c(c2)OCO3)c(O)cc1O (stereo not given) | – | 64% | –
Cc1n[nH]c(-c2ccc(O)c(Cl)c2)c1-c1ccc2c(c1)OCCO2 | – | – | > 100 µM
N#CCCCOc1ccccc1-c1cn[nH]c1-c1cc(Cl)c(O)cc1O | 31 µM | – | 12.8 µM
COc1cc(O)c(-c2[nH]ncc2-c2ccc3c(c2)OCO3)cc1C(C)C | – | 20% | –
CCc1cc(-c2[nH]nc(C)c2-c2ccc3c(c2)OCCO3)c(O)cc1O | 4.1 µM | 79% | –
Cc1[nH]nc(-c2cc(Cl)ccc2O)c1-c1ccc2c(c1)OCCO2 | – | – | 25.5 µM
Cc1n[nH]c(-c2cc(Cl)c(O)cc2O)c1-c1ccccc1 | 6.4 µM | – | 1.65 µM
CC(C)c1cc(-c2[nH]ncc2-c2nc3ccccc3s2)c(O)cc1O | – | 15% | –
Cc1n[nH]c(-c2ccc(O)cc2O)c1Oc1ccc(F)cc1 | – | 0% | –
N#CCCCOc1ccc(-c2cn[nH]c2-c2cc(Cl)c(O)cc2O)cc1 | 6.8 µM | – | < 1 µM
N#CCCCOc1cccc(-c2cn[nH]c2-c2cc(Cl)c(O)cc2O)c1 | 30 µM | – | 2.4 µM
Oc1cc(O)c(-c2n[nH]cc2-c2ccc3c(c2)OCCO3)cc1Cl | 23 µM | – | 1.6 µM
CCC(C)c1cc(-c2n[nH]cc2-c2ccc3c(c2)OCO3)c(O)cc1O (stereo not given) | – | – | 22.3 µM
COc1ccc(-c2[nH]nc(C)c2-c2ccc3c(c2)OCCCO3)c(O)c1 | – | 25% | –
Oc1cc(O)c(-c2n[nH]cc2-c2ccc(-c3ccc(F)cc3)cc2)cc1Cl | 11 µM | – | 1.55 µM
COc1ccc(-c2c[nH]nc2-c2cc(C(C)C)c(OC)cc2O)cc1 | – | 13% | –
